In assay [1] the test system is Rattus norvegicus. The assay is described as follows: CNS activity in po dosed rat assessed as increase in latency to kill by muricidal rat test. It is filed as functional. The note with it: read-out: MED. The essentials:
(§1)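 Oral dosing in rats in the septal-lesioned and muricidal assays, with a 10 mg/kg po screening dose. Active compounds were titrated down to a minimum effective dose. Vehicle controls were given on the same injection-volume basis.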

Assay [2] deals with Rattus norvegicus. Briefly: CNS activity in rat assessed as decrease in septal-lesioned-induced hyperactivity at 10 mg/kg, po by septal-lesioned rat test. It is filed as functional, organism-based. Also noted: dose 10 mg/kg. A digest of the protocol:
as §1

The test system of assay [3] is Mus musculus. The assay is described as follows: CNS activity in po dosed mouse assessed as decrease in early exploratory behavior in activity cage. In kind it is functional. The note with it: read-out: MED. The essentials:
(§2)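 Oral dosing in mice, with a 20 mg/kg po screening dose. Active compounds were titrated down to a minimum effective dose. Vehicle controls were given on the same injection-volume basis.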

The test system of assay [4] is Rattus norvegicus. Briefly: CNS activity in rat assessed as increase in latency to kill at 10 mg/kg, po by muricidal rat test. On the set-up: dose 10 mg/kg. In kind it is functional, organism-based. A digest of the protocol:
as §1

Assay [5] relates to Rattus norvegicus. The assay is described as follows: CNS activity in po dosed rat assessed as decrease in septal-lesioned-induced hyperactivity by septal-lesioned rat test. Particulars: read-out: MED. It is filed as functional. The essentials: as §1
In assay [6] the test system is Mus musculus. Briefly: CNS activity in mouse assessed as decrease in early exploratory behavior in activity cage at 20 mg/kg, po. In kind it is functional, organism-based. On the set-up: dose 20 mg/kg. The essentials: as §2

Activity calls are given as the source filed them. The rule behind the calls is not given here.

This passage reports minimal effective dose and Activity results from ChEMBL document CHEMBL3243929, “Cannabinoids. 2. Synthesis and central nervous system activities of some B-ring homocannabinoid derivatives and related lactones” (1977).

Regarding `CCCCCCC(C)(C)c1cc(O)c2c(c1)OC(C)(C)CC1=C2CC(C)CC1` (centres undefined), the minimal effective dose with Rattus norvegicus [1] and in the assay with Mus musculus [3] was 2.5 mg/kg in each case. Further, the result with Rattus norvegicus [2] was inactive.
As for `CCCCCCC(C)(C)c1cc(O)c2c(c1)OC(=O)CC1=C2CC(C)CC1` (centres undefined), the minimal effective dose in the assay on Rattus norvegicus [1] and in the assay with Mus musculus [3] was 5 mg/kg in each case. Also, in the assay on Rattus norvegicus [2], the outcome was inactive.
As to `CCCCCc1cc(O)c2c(c1)OC(C)(C)[C@@H]1CCC(C)=C[C@@H]21` [DRONABINOL], the minimal effective dose in the assay with Rattus norvegicus [1] was found to be 5 mg/kg; in the assay on Mus musculus [3], 10 mg/kg. Further, in the assay with Rattus norvegicus [2], the outcome was inactive.
`CCCCCCC(C)(C)c1cc(O)c2c(c1)OCC(C)(C)C1=C2CC(C)CC1` (centres undefined): the result in the assay on Rattus norvegicus [2] and in the assay with Rattus norvegicus [4] was inactive. Also, the minimal effective dose in the assay with Mus musculus [3] worked out at 20 mg/kg.
As for `CCCCCCC(C)(C)c1cc(O)c2c(c1)OC(C)(C)C1=C2CC(C)CC1` (centres undefined), the minimal effective dose was 0.62 mg/kg in the assay on Rattus norvegicus [1], 1.25 mg/kg in the assay on Rattus norvegicus [5] and 0.62 mg/kg in the assay on Mus musculus [3].
As for `CCCCCCC(C)(C)c1cc(O)c2c3c(c(=O)oc2c1)CCC(C)C3` (centres undefined), the outcome in the assay with Rattus norvegicus [2], with Rattus norvegicus [4] and in the assay on Mus musculus [6] was inactive.
`CCCCCCC(C)(C)c1cc(O)c2c(c1)OC(=O)C(C)(C)C1=C2CC(C)CC1` (centres undefined): the result with Rattus norvegicus [2], in the assay with Rattus norvegicus [4] and in the assay on Mus musculus [6] was inactive.
With `CCCCCCC(C)(C)c1cc(O)c2c(c1)OCCC1=C2CC(C)CC1` (centres undefined), the minimal effective dose with Rattus norvegicus [1], with Rattus norvegicus [5] and in the assay on Mus musculus [3] was 1.25 mg/kg throughout.
